The term Inhibition denotes the change of the read-out against control, counted positive when it falls. What is called Kd is the equilibrium constant for the complex coming apart. Broadly, the inhibition is the share of the control response that was lost under treatment.

The species entered for assay [1] is Rattus norvegicus. Briefly: maximal contraction of rat stomach strip by 3 x 10e -7M serotonin. It counts as functional.
The species named for assay [2] is Rattus norvegicus. Briefly: Concentration required to elicit 50% of the maximal contraction of rat stomach strip. In kind it is functional. A digest of the protocol:
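Rat stomach strip contraction was measured as the concentration giving 50% of the maximal contraction produced by 3×10^-7 M serotonin.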

The species entered for assay [3] is Cavia porcellus. Briefly: In vitro evaluation for antagonist activity against the contraction-induced by histamine (1 ug/mL). It counts as functional. The conditions noted are these: read-out: I50. In outline: (§1)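 Guinea pig trachea spirals were contracted by either 9,11-azo-PGH2 (a stable PGH2/TxA2 mimetic) or histamine, and compounds were tested for blockade of these contractions.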

The species named for assay [4] is Cavia porcellus. The assay is described as follows: In vitro evaluation for antagonist activity against the contraction-induced by 9,11-azo-PGH2 (0.1 ug/mL). It counts as functional. The conditions noted are these: read-out: I50. A digest of the protocol: as §1
For assay [5], the species on record is Cavia porcellus. Briefly: Duration of action of compound for Inhibition of arachidonic acid-induced response in guinea pigs. In kind it is functional.
Assay [6] concerns Cavia porcellus. Briefly: Change in mean arterial blood pressure in guinea pigs by 1 mg/kg of intravenously administered compound. It counts as functional, Artery. The conditions noted are these: route intravenous. A digest of the protocol:
(§2)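 Anesthetized guinea pigs were challenged with arachidonic acid, and lung mechanics (lung resistance, dynamic compliance) and mean arterial blood pressure were recorded. Compounds were given as a 1.0 mg/kg rapid iv infusion, with n = 5 versus vehicle. Inhibition above 100% denotes reversal of the blood-pressure response.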

The subject of assay [7] is Cavia porcellus. Briefly: Inhibition of arachidonic acid-induced response in guinea pigs by 1 mg/kg of intravenously administered compound. In kind it is functional. Further details: scale not given: the % may be the effect or the level left. Particulars: route intravenous. A digest of the protocol: as §2
The species entered for assay [8] is Homo sapiens. The assay is described as follows: Percent inhibition on the synthesis of thromboxane B2 at a dose of 100 uM. In kind it is functional. A digest of the protocol:
(§3)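 Arachidonic acid metabolism was measured in a lysed platelet preparation. Thromboxane synthesis (as TxB2) and PGE2 production were determined at each listed test concentration.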

The species named for assay [9] is Homo sapiens. Briefly: (§4) Percentage stimulation on the synthesis of PGE-2 at a dose of 10 uM. In kind it is functional. In outline: as §3
The species named for assay [10] is Homo sapiens. The assay is described as follows: (§5) Percentage stimulation on the synthesis of PGE-2 was at a dose of 100 uM. In kind it is functional. A digest of the protocol:
as §3

The species entered for assay [11] is Homo sapiens. The assay is described as follows: (§6) Percentage stimulation on the synthesis of PGE-2 was at a dose of 1000 uM. In kind it is functional. A digest of the protocol: as §3
The species named for assay [12] is Homo sapiens. The assay is described as follows: In vitro evaluation for arachidonic acid induced platelet aggregation of human platelet-rich plasma. In kind it is functional. The conditions noted are these: read-out: I50. In outline: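 Human platelet-rich plasma was aggregated with arachidonic acid (800 μM). An ADP (20 μM)-induced aggregation run served as a counter-screen.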

The species named for assay [13] is Homo sapiens. The assay is described as follows: Percent inhibition on the synthesis of thromboxane B2 at a dose of 333 uM. It counts as functional. A digest of the protocol: as §3
Assay [14] deals with T1, Thromboxane A2 receptor (Homo sapiens, UniProt P21731).
T1 sequence (P21731 whole entry): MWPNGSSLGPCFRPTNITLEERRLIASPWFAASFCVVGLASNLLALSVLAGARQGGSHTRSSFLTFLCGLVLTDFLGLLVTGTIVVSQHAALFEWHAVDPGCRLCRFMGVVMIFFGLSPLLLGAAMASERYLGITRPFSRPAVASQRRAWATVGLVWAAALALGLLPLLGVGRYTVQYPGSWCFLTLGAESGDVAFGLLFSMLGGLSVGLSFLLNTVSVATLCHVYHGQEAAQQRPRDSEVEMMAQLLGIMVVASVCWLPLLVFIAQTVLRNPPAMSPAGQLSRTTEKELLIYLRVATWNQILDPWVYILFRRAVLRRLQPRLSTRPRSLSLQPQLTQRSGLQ
Briefly: Compound was evaluated for inhibition of specific binding of HSQ (5,6-di-3H-SQ 29,548) in washed platelets. Further details: species or system Cavia porcellus.

The species named for assay [15] is Homo sapiens. The assay is described as follows: Percent inhibition on the synthesis of thromboxane B2 at a dose of 1000 uM. It counts as functional. In outline:
as §3

The species entered for assay [16] is Homo sapiens. The assay is described as follows: Percentage stimulation on the synthesis of PGE-2 was at a dose of 33 uM. It counts as functional. A digest of the protocol: as §3
For assay [17], the species on record is Homo sapiens. Briefly: Percentage stimulation on the synthesis of PGE-2 was at a dose of 333 uM. It counts as functional. A digest of the protocol:
as §3

Assay [18] is filed under the species Homo sapiens. The description is as §5. It counts as functional. In outline: as §3
The source holds these as a separate data set.

For assay [19], the species on record is Homo sapiens. The description is as §4. It counts as functional. In outline:
as §3
This is another data set of the same source.

Assay [20] relates to thromboxane-A synthase (Homo sapiens). Briefly: Percent inhibition on the synthesis of thromboxane B2 at a dose of 100 uM.
For assay [21] the test system is unchanged. Briefly: Percent inhibition on the synthesis of thromboxane B2 at a dose of 10 uM.
Assay [22] shares this test system. Briefly: Percent inhibition on the synthesis of thromboxane B2 at a dose of 1000 uM.
The species entered for assay [23] is Homo sapiens. The description is as §6. In kind it is functional. A digest of the protocol:
as §3
The source holds these as a separate data set.

For assay [24], the species on record is Homo sapiens. The assay is described as follows: Percent inhibition on the synthesis of thromboxane B2 at a dose of 10 uM. It counts as functional. A digest of the protocol:
as §3

The species named for assay [25] is Homo sapiens. Briefly: Percent inhibition on the synthesis of thromboxane B2 at a dose of 1.0 uM. It counts as functional. In outline: as §3
For assay [26], the species on record is Homo sapiens. The assay is described as follows: Percentage stimulation on the synthesis of PGE-2 was at a dose of 3.1 uM. It counts as functional. A digest of the protocol:
as §3

The species named for assay [27] is Homo sapiens. Briefly: Percent inhibition on the synthesis of thromboxane B2 at a dose of 31 uM. It counts as functional. A digest of the protocol:
as §3

The species entered for assay [28] is Homo sapiens. The assay is described as follows: Percentage stimulation on the synthesis of PGE-2 at a dose of 1.0 uM. It counts as functional. A digest of the protocol:
as §3

The species entered for assay [29] is Homo sapiens. The assay is described as follows: Percent inhibition on the synthesis of thromboxane B2 at a dose of 3.1 uM. In kind it is functional. In outline:
as §3

The species named for assay [30] is Homo sapiens. Briefly: Percentage stimulation on the synthesis of PGE-2 was at a dose of 31 uM. It counts as functional. In outline: as §3
The species entered for assay [31] is Homo sapiens. The assay is described as follows: Percentage stimulation on the synthesis of PGE-2 was at a dose of 10 uM. It counts as functional. In outline:
as §3

The target in assay [32] is Thromboxane A2 receptor (Homo sapiens) (UniProt P21731). The assay is described as follows: Compound was evaluated for inhibition of specific binding of HSQ (5,6-di-3H-SQ 29,548) in washed platelets.
Assay [33] concerns Cavia porcellus. The assay is described as follows: Change in mean arterial blood pressure(MABP) in guinea pigs by 1 mg/kg of intravenously administered compound; activity MABP. It counts as functional, Artery. Particulars: route intravenous. In outline: as §2
The target of assay [34] is T1, Thromboxane A2 receptor. The assay is described as follows: Inhibition of specific binding of HSQ(5,6-di-3H-SQ 29,548) in washed platelets. Further details: species or system Cavia porcellus.
Assay [35] deals with Cavia porcellus. Briefly: Change in mean arterial blood pressure(MABP) in guinea pigs by 1 mg/kg of intravenously administered compound. It counts as functional, Artery. The conditions noted are these: route intravenous. In outline:
as §2

“And” between values parts separate entries of the source, which are not always exact repeats. Identical values can stand only once.

In the assay listed under Rattus norvegicus [1], `CCCCCC[S+]([O-])CC1C2CCC(O2)C1C/C=C\CCCC(=O)O` (stereo not drawn) came in with a Contraction of 9%. This molecule showed an A50 in the assay filed under Rattus norvegicus [2] of 21 µM.
Take `CCC/C=C(\C)CSCC1C2CCC(O2)C1CC=CCCCC(=O)O` (stereo not drawn): the IC50 in the assay listed under Cavia porcellus [3] was greater than 100000 nM; in the assay filed under Cavia porcellus [4], 1600 nM. The same molecule showed an A50 in the assay listed under Rattus norvegicus [2] of 46 µM.
The molecule `O=C(O)CCC/C=C\CC1C2CCC(O2)C1CSc1ccccc1` (stereo not drawn) had an A50 in the assay filed under Rattus norvegicus [2] of 0.8 µM.
Consider `CCC/C=C\CSCC1C2CCC(O2)C1C/C=C\CCCC(=O)O` (stereo not drawn), for which the IC50 is greater than 100000 nM in the assay filed under Cavia porcellus [3] and 1600 nM in the assay listed under Cavia porcellus [4]. In the assay listed under Cavia porcellus [5], this molecule gave a Duration of less than 60 min. Further, the “Activity MABP” value with Cavia porcellus [6] was 98% and 194%. The A50 in the assay listed under Rattus norvegicus [2] is 4.3 µM.
As to `O=C(O)CCC/C=C\CC1C2CCC(O2)C1CSCCc1ccccc1` (stereo not drawn), the A50 in the assay listed under Rattus norvegicus [2] turned out to be 23 µM.
As to `CC/C=C\CCSCC1C2CCC(O2)C1C/C=C\CCCC(=O)O` (stereo not drawn), the IC50 in the assay filed under Cavia porcellus [3] was greater than 100000 nM; in the assay listed under Cavia porcellus [4], 380 nM; in the assay filed under Homo sapiens [12], 200 nM. In the assay on Cavia porcellus [7], the Activity is 245% and 97%. Also, the Inhibition is given as 24.4% in the assay filed under Homo sapiens [8], 56.9% in the assay filed under Homo sapiens [13] and 91.2% in the assay listed under Homo sapiens [15]. The Duration in the assay listed under Cavia porcellus [5] was greater than 60 min. The Stimulation in the assay filed under Homo sapiens [9] was 210%; in the assay filed under Homo sapiens [10], 900%; in the assay listed under Homo sapiens [11] it was 1920%; in the assay filed under Homo sapiens [16], 420%; in the assay filed under Homo sapiens [17], 1340%. On Thromboxane A2 receptor [14], the dissociation constant (Kd) is 0.4 nM. The A50 in the assay listed under Rattus norvegicus [2] came to 0.2 µM.
For the molecule `CCCCCCSC[C@H]1C2CC[C@@H](O2)[C@H]1C/C=C\CCCC(=O)O` (single isomer, unassigned; (+)), the results for the Stimulation in the assay listed under Homo sapiens [18], in the assay listed under Homo sapiens [19] and in the assay filed under Homo sapiens [23] were 44%, 27% and -51%, respectively. In addition, the inhibition in [20] was determined as 45%; in assay [21] it was 33%; in assay [22], 75%.
As for `CCCCCCSC[C@H]1C2CC[C@@H](O2)[C@H]1C/C=C\CCCC(=O)O` (single isomer, unassigned; (-)), the Inhibition in the assay listed under Homo sapiens [24] is reported as 17%; in the assay filed under Homo sapiens [8], 69%; in the assay listed under Homo sapiens [25], 7%; in the assay listed under Homo sapiens [27], 29%; in the assay filed under Homo sapiens [29], 3%. Further, the IC50 in the assay filed under Cavia porcellus [3] was greater than 100000 nM; in the assay filed under Cavia porcellus [4], 500 nM; in the assay filed under Homo sapiens [12] it was 1000 nM. Further, in the assay filed under Cavia porcellus [5], the Duration is less than 60 min. Besides, the Stimulation turned out to be 137% in the assay listed under Homo sapiens [26]; 556% in the assay filed under Homo sapiens [10]; 174% in the assay filed under Homo sapiens [28]; 404% in the assay listed under Homo sapiens [30]; 230% in the assay filed under Homo sapiens [31]. Moreover, in the assay on Cavia porcellus [6], the “Activity MABP” value was 107% and 153%. In addition, on Thromboxane A2 receptor [14], the affinity, expressed as Kd, was 1.6 nM. Further, the A50 in the assay filed under Rattus norvegicus [2] was determined as 25 µM.
In the case of `O=C(O)CCC/C=C\CC1C2CCC(O2)C1CSCCCc1ccccc1` (stereo not drawn), the A50 in the assay filed under Rattus norvegicus [2] is 0.2 µM.
In turn, `CC/C=C/CCSCC1C2CCC(O2)C1CC=CCCCC(=O)O` (stereo not drawn) returned an A50 in the assay listed under Rattus norvegicus [2] of 0.04 µM.
Consider `CCC/C=C/CSCC1C2CCC(O2)C1CC=CCCCC(=O)O` (stereo not drawn), for which the values for the IC50 in the assay listed under Cavia porcellus [3] and in the assay filed under Cavia porcellus [4] were greater than 100000 nM and 400 nM, respectively. For the same molecule, the Duration in the assay listed under Cavia porcellus [5] was less than 60 min. The “Activity MABP” value in the assay on Cavia porcellus [6] was 76% and 192%. The molecule further registered a Kd in assay [32] of 3.1 nM. Also, the A50 in the assay listed under Rattus norvegicus [2] worked out at 26 µM.
Turning to `CCCSCC1C2CCC(O2)C1C/C=C\CCCC(=O)O` (stereo not drawn), the Activity is 131% and 97% in the assay on Cavia porcellus [7]; 50% with Cavia porcellus [33]. For the same molecule, in the assay listed under Homo sapiens [12], the IC50 was found to be 700 nM. On Thromboxane A2 receptor [34], binding was characterised by a dissociation constant (Kd) of 97 nM. Further, the Agonist activity with Cavia porcellus [35] came out at 50%.
